# Measurements reported in ChEMBL document CHEMBL1140930 (J Med Chem, 2009).
# pEC50, pIC50: −log10 of the molar value.
# Tests used:
# [1] = Antiproliferative activity against human KB/HeLa cells by XTT assay; type: functional, cell-based
# Outline: (§1)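 XTT metabolic read-out. Cells seeded at 1 × 10³–8 × 10⁴ cells/well for logarithmic growth and exposed to graded concentrations for 48 h. At least two replicates. IC50 from nonlinear regression of dose-response curves. LT12/MDR: rat LT12 with ectopic human MDR-1. L1210/VCR: MDR-1 expressing, MRP-1 negative.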
# SK-OV-3 = assay: Antiproliferative activity against human SKOV3 cells by XTT assay; type: functional, cell-based
# Outline: (§2)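 XTT metabolic-activity read-out of proliferation. Cells were seeded at 1 × 10³-8 × 10⁴ cells/well for logarithmic growth and exposed to a range of compound concentrations for 48 h. IC50 came from nonlinear regression of dose-response curves, with at least two replicates. The P388/Adr subline was doxorubicin-selected with elevated MDR-1.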
# SF-268 = assay: Antiproliferative activity against human SF268 cells by XTT assay; type: functional, cell-based; outline: as §1
# NCI-H460 = assay: Antiproliferative activity against human NCI-H460 cells by XTT assay; type: functional, cell-based; outline: as §1
# RKO [2] = assay: Antiproliferative activity against human RKO cells by XTT assay; type: functional, cell-based
# Outline: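 RKO colon cells with ecdysone-inducible p27Kip1. Day 1: plated with or without 3 µM ponasterone A for 24 h, giving G1 arrest when induced (2 × 10⁴ cells/well induced; 6 × 10³ not induced). Day 2: compound added (DMSO control) for 48 h at 37 °C, then standard XTT. At least duplicate. IC50 by nonlinear regression.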
# RKO [3] = assay: Antiproliferative activity against human RKO cells containing ecdysone-inducible expression vector of p27kipl by XTT assay; type: functional, cell-based
# Outline: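 RKO cells carried an ecdysone-inducible p27Kip1 vector and were tested with and without induction. On day 1 they were plated with or without 3 µM ponasterone A, which gives G1 arrest, at 2 × 10⁴ cells/well induced or 6 × 10³ not induced, then held 24 h at 37 °C. Compound was then added for 48 h at 37 °C, followed by a standard XTT assay. IC50 came from nonlinear regression, n ≥ 2.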
# [4] = Antiproliferative activity against rat LT12 cells after 48 hrs by XTT assay; type: functional, cell-based; conditions: LT12, 48 h; outline: as §2
# [5] = Antiproliferative activity against rat LT12 cells ectopic expression of human MDR1 after 48 hrs by XTT assay; type: functional, cell-based; conditions: LT12, 48 h; outline: as §1
# L1210 [6] = assay: Antiproliferative activity against mouse L1210 cells after 48 hrs by XTT assay; type: functional, cell-based; conditions: L1210, 48 h; outline: as §2
# L1210 [7] = assay: Antiproliferative activity against vincristine-resistance MRP1 negative mouse L1210 cells expressing human MDR1 after 48 hrs by XTT assay; type: functional, cell-based; conditions: L1210, 48 h; outline: as §1
# P388 [8] = assay: Antiproliferative activity against mouse P388 cells after 48 hrs by XTT assay; type: functional, cell-based; conditions: P388, 48 h; outline: as §2
# P388 [9] = assay: Antiproliferative activity against doxorubicin-resistant mouse P388 cells expressing MDR1 protein after 48 hrs by XTT assay; type: functional, cell-based; conditions: P388, 48 h; outline: as §2
# [10] = Cell cycle arrest in human KB/HeLa cells assessed as G2/M phase accumulation after 24 hrs by FACS analysis; type: functional, cell-based
# Outline: (§3)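 Subconfluent KB/HeLa cells exposed to a range of compound concentrations for 24 h at 37 °C, then detached and fixed in 70% ethanol. DNA stained with propidium iodide after RNase digestion and measured by flow cytometry. Cell-cycle phase fractions taken from cell cycle analysis software. At least two replicates.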
# [11] = Cell cycle arrest in human KB/HeLa cells assessed as S phase accumulation at 0.1 nM after 24 hrs by FACS analysis; type: functional, cell-based; outline: as §3
# [12] = Cell cycle arrest in human KB/HeLa cells assessed as G2/M phase accumulation at 0.1 nM after 24 hrs by FACS analysis; type: functional, cell-based; outline: as §3
# [13] = Cell cycle arrest in human KB/HeLa cells assessed as G1 phase accumulation at 0.1 nM after 24 hrs by FACS analysis; type: functional, cell-based; outline: as §3
# [14] = Cell cycle arrest in human KB/HeLa cells assessed as S phase accumulation at 0.3 nM after 24 hrs by FACS analysis; type: functional, cell-based; outline: as §3
# [15] = Cell cycle arrest in human KB/HeLa cells assessed as G2/M phase accumulation at 0.3 nM after 24 hrs by FACS analysis; type: functional, cell-based; outline: as §3
# [16] = Cell cycle arrest in human KB/HeLa cells assessed as G1 phase accumulation at 0.3 nM after 24 hrs by FACS analysis; type: functional, cell-based; outline: as §3
# [17] = Cell cycle arrest in human KB/HeLa cells assessed as S phase accumulation at 1 nM after 24 hrs by FACS analysis; type: functional, cell-based; outline: as §3
# [18] = Cell cycle arrest in human KB/HeLa cells assessed as G2/M phase accumulation at 1 nM after 24 hrs by FACS analysis; type: functional, cell-based; outline: as §3
# [19] = Cell cycle arrest in human KB/HeLa cells assessed as G1 phase accumulation at 1 nM after 24 hrs by FACS analysis; type: functional, cell-based; outline: as §3
# [20] = Cell cycle arrest in human KB/HeLa cells assessed as S phase accumulation at 3.16 nM after 24 hrs by FACS analysis; type: functional, cell-based; outline: as §3
# [21] = Cell cycle arrest in human KB/HeLa cells assessed as G2/M phase accumulation at 3.16 nM after 24 hrs by FACS analysis; type: functional, cell-based; outline: as §3
# [22] = Cell cycle arrest in human KB/HeLa cells assessed as G1 phase accumulation at 3.16 nM after 24 hrs by FACS analysis; type: functional, cell-based; outline: as §3
# [23] = Cell cycle arrest in human KB/HeLa cells assessed as S phase accumulation at 10 nM after 24 hrs by FACS analysis; type: functional, cell-based; outline: as §3
# [24] = Cell cycle arrest in human KB/HeLa cells assessed as G2/M phase accumulation at 10 nM after 24 hrs by FACS analysis; type: functional, cell-based; outline: as §3
# [25] = Cell cycle arrest in human KB/HeLa cells assessed as G1 phase accumulation at 10 nM after 24 hrs by FACS analysis; type: functional, cell-based; outline: as §3
# [26] = Cell cycle arrest in human KB/HeLa cells assessed as S phase accumulation at 31.6 nM after 24 hrs by FACS analysis; type: functional, cell-based; outline: as §3
# [27] = Cell cycle arrest in human KB/HeLa cells assessed as G2/M phase accumulation at 31.6 nM after 24 hrs by FACS analysis; type: functional, cell-based; outline: as §3
# [28] = Cell cycle arrest in human KB/HeLa cells assessed as G1 phase accumulation at 31.6 nM after 24 hrs by FACS analysis; type: functional, cell-based; outline: as §3
# [29] = Cell cycle arrest in human KB/HeLa cells assessed as S phase accumulation at 100 nM after 24 hrs by FACS analysis; type: functional, cell-based; outline: as §3
# [30] = Cell cycle arrest in human KB/HeLa cells assessed as G2/M phase accumulation at 100 nM after 24 hrs by FACS analysis; type: functional, cell-based; outline: as §3
# [31] = Cell cycle arrest in human KB/HeLa cells assessed as G1 phase accumulation at 100 nM after 24 hrs by FACS analysis; type: functional, cell-based; outline: as §3
# [32] = Cell cycle arrest in human KB/HeLa cells assessed as S phase accumulation at 316 nM after 24 hrs by FACS analysis; type: functional, cell-based; outline: as §3
# [33] = Cell cycle arrest in human KB/HeLa cells assessed as G2/M phase accumulation at 316 nM after 24 hrs by FACS analysis; type: functional, cell-based; outline: as §3
# [34] = Cell cycle arrest in human KB/HeLa cells assessed as G1 phase accumulation at 316 nM after 24 hrs by FACS analysis; type: functional, cell-based; outline: as §3
# [35] = Cell cycle arrest in human KB/HeLa cells assessed as S phase accumulation at 1000 nM after 24 hrs by FACS analysis; type: functional, cell-based; outline: as §3
# [36] = Cell cycle arrest in human KB/HeLa cells assessed as G2/M phase accumulation at 1000 nM after 24 hrs by FACS analysis; type: functional, cell-based; outline: as §3
# [37] = Cell cycle arrest in human KB/HeLa cells assessed as G1 phase accumulation at 1000 nM after 24 hrs by FACS analysis; type: functional, cell-based; outline: as §3
# Tubulin [38] = biological target: T1, Tubulin (Sus scrofa, UniProt P02554+P02550); assay: Displacement of [3H]Colchicine from pig biotinylated tubulin after 2 hrs by SPA; type: protein assay
# Tubulin [39] = biological target: T1, Tubulin; assay: Displacement of [3H]paclitaxel from pig biotinylated tubulin after 2 hrs by SPA; type: protein assay
# K562 = assay: Antiproliferative activity against human K562 cells after 48 hrs; type: functional, cell-based; conditions: K562, 48 h
# Outline: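 K562 cells (RPMI 1640, 10% FBS, 37 °C, 5% CO2) plated at 2 × 10⁵ cells/mL. Compounds dissolved in DMSO/methanol 1:1, vehicle 0.5%. Cells counted in a Neubauer chamber after 48 h and expressed as % of untreated control. Triplicate wells, three experiments. IC50 from nonlinear regression.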
# Tubulin [40] = biological target: T1, Tubulin; assay: Inhibition of pig brain tubulin polymerization after 30 mins by turbidimetric assay
# Outline: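 Microtubule protein from porcine brain (80–90% tubulin, 10–20% MAPs), purified by two disassembly/reassembly cycles. Assay buffer: 20 mM PIPES pH 6.8, 80 mM NaCl, 0.5 mM MgCl2, 1 mM EGTA, 1 mM DTT. Protein at 1.2 mg/mL with 0.6 mM GTP final, 1% DMSO final, 37 °C.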
smiles,measurement,setting,value
COc1ccc(C(=O)C=C2c3ccccc3C(=O)c3ccccc32)cc1,pIC50,[1],7.22
same,pIC50,SK-OV-3,7.22
same,pIC50,SF-268,7.22
same,pIC50,NCI-H460,7.15
same,pIC50,RKO [2],7.10
same,pIC50,RKO [3],< 5.05
same,pIC50,[4],7.30
same,pIC50,[5],7.30
same,pIC50,L1210 [6],7.30
same,pIC50,L1210 [7],7.30
same,pIC50,P388 [8],7.40
same,pIC50,P388 [9],7.30
same,pEC50,[10],7.05
same,Activity,[11],26.1%
same,Activity,[12],13.2%
same,Activity,[13],60.7%
same,Activity,[14],27.1%
same,Activity,[15],10.8%
same,Activity,[16],62.1%
same,Activity,[17],26.1%
same,Activity,[18],11.6%
same,Activity,[19],62.3%
same,Activity,[20],26.2%
same,Activity,[21],11.8%
same,Activity,[22],62%
same,Activity,[23],26%
same,Activity,[24],11.3%
same,Activity,[25],62.7%
same,Activity,[26],34.1%
same,Activity,[27],8.4%
same,Activity,[28],57.5%
same,Activity,[29],16.7%
same,Activity,[30],74.9%
same,Activity,[31],8.4%
same,Activity,[32],6.2%
same,Activity,[33],92.8%
same,Activity,[34],1%
same,Activity,[35],9.2%
same,Activity,[36],88.5%
same,Activity,[37],2.3%
same,IC50,Tubulin [38],400 nM
same,IC50,Tubulin [39],> 100000 nM
same,pIC50,K562,7.15
same,IC50,Tubulin [40],520 nM
COc1ccc(C(=O)C=C2c3ccccc3C(=O)c3ccccc32)cc1OC,pIC50,[1],5.97
same,pIC50,SF-268,5.57
same,pIC50,NCI-H460,5.85
same,pIC50,RKO [2],6.29
same,pIC50,RKO [3],< 5.05
same,pIC50,[4],6.43
same,pIC50,[5],6.36
same,pIC50,L1210 [6],6.01
same,pIC50,L1210 [7],6.01
same,pIC50,P388 [8],6.05
same,pIC50,P388 [9],5.96
same,pIC50,K562,5.89
same,IC50,Tubulin [40],6000 nM
